# Tests used:
# Cannabinoid receptor 1 [1] = molecular target: T1, Cannabinoid receptor 1 (Rattus norvegicus, UniProt P20272); test: The compound was tested for Ki value against rat whole brain P2 membrane preparation in presence of enzyme inhibitor PMSF.
# Method in brief: (§1)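 Rat whole-brain P2 membranes (100-150 µg protein) incubated 1 h at 30 °C with 1 nM [3H]CP-55,940 and analogue at 1 nM-10 µM, with or without PMSF (50 µM). Buffer: 50 mM Tris-HCl, 1 mM EDTA, 3 mM MgCl2, 5 mg/mL BSA; ethanol ≤0.4%. Nonspecific binding with 1 µM CP-55,940. Stopped with ice-cold buffer, then rapid filtration on PEI-treated filters. Triplicates; 3-6 experiments; mean ± SE.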
# Mus musculus [2] = test: The compound tested in vivo for antinociception as measured by tail flick response(TF) activity at 30 mg/kg; type: functional
# Method in brief: (§2)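 Mice dosed iv by tail vein in ethanol:emulphor:saline 1:1:18. Tail flick to heat measured at 4 min, with 2-4 s baseline and 10 s cut-off, expressed as %MPE. Same mice then placed in photocell cages; beam breaks counted over 10 min and expressed as % of control. 6 mice/dose. ED50 from probit versus log dose by least-squares regression.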
# Mus musculus [3] = test: The compound tested in vivo for inhibition of spontaneous activity(SA)at 30 mg/kg; type: functional; parameters: scale not given: the % may be the effect or the level left; method in brief: as §2
# Mus musculus [4] = test: The compound tested in vivo for antinociception as measured by tail flick response(TF); type: functional; method in brief: as §2
# Mus musculus [5] = test: The compound tested in vivo for hypothermia as changes in rectal temperature (RT); type: functional
# Method in brief: (§3)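 Separate mice dosed iv by tail vein in ethanol:emulphor:saline 1:1:18. Rectal temperature taken by thermistor probe before and 4 min after injection; the change was recorded. Mice then placed on a 5.5-cm ring 16 cm high; time motionless over 5 min was taken as % of 300 s. Immobility ED50 from probit-log dose regression.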
# Cannabinoid receptor 1 [6] = molecular target: T1, Cannabinoid receptor 1; test: The compound was tested for Ki value against rat whole brain P2 membrane preparation in absence of enzyme inhibitor PMSF; method in brief: as §1
# Mus musculus [7] = test: The compound tested in vivo for inhibition of spontaneous activity(SA); type: functional; method in brief: as §2
# Mus musculus [8] = test: The compound tested in vivo for ring immobility (RI); type: functional; method in brief: as §3
# Mus musculus [9] = test: The compound tested in vivo for ring immobility (RI)a; type: functional; method in brief: as §3
# T1 sequence (P20272 whole entry): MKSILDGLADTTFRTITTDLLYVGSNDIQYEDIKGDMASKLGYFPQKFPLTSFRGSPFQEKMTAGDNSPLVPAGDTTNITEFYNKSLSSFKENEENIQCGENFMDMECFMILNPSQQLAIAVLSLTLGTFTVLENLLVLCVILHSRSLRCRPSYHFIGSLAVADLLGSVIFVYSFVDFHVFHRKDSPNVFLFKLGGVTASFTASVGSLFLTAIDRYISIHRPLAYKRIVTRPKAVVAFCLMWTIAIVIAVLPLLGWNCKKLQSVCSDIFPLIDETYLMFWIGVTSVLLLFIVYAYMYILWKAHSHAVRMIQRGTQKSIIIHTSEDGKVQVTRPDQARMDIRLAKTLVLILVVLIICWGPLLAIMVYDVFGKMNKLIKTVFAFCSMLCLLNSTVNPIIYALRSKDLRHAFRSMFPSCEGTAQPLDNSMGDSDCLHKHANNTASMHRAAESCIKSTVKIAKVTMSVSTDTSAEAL
smiles,measurement,setting,value
CCCCC/C=C\C/C=C\C/C=C\C/C=C\CCCCOC(=O)NCC,Ki,Cannabinoid receptor 1 [1],2200 nM
CCCCC/C=C\C/C=C\C/C=C\C/C=C\CCCNC(=O)NCC(C)C,Ki,Cannabinoid receptor 1 [1],335 nM
same,Activity,Mus musculus [2],26%
same,Activity,Mus musculus [3],59%
CCCCC/C=C\C/C=C\C/C=C\C/C=C\CCCCOCCO,Ki,Cannabinoid receptor 1 [1],797 nM
CCCCC/C=C\C/C=C\C/C=C\C/C=C\CCCCOC,Ki,Cannabinoid receptor 1 [1],4260 nM
CCCCC/C=C\C/C=C\C/C=C\C/C=C\CCCNC(=O)NCCC,Ki,Cannabinoid receptor 1 [1],91 nM
same,ED50,Mus musculus [4],8.9 mg/kg
same,ED50,Mus musculus [5],3.4 mg/kg
same,Ki,Cannabinoid receptor 1 [6],170 nM
same,ED50,Mus musculus [7],7.2 mg/kg
same,ED50,Mus musculus [8],5.4 mg/kg
C=CCOCCCC/C=C\C/C=C\C/C=C\C/C=C\CCCCC,Ki,Cannabinoid receptor 1 [1],1170 nM
CCCCC/C=C\C/C=C\C/C=C\C/C=C\CCCCOCCCC,Ki,Cannabinoid receptor 1 [1],1710 nM
CCCCC/C=C\C/C=C\C/C=C\C/C=C\CCCCOC(C)C,Ki,Cannabinoid receptor 1 [1],871 nM
CCCCC/C=C\C/C=C\C/C=C\C/C=C\CCCNC(=O)NC(C)C,Ki,Cannabinoid receptor 1 [1],131 nM
same,ED50,Mus musculus [4],2.4 mg/kg
same,ED50,Mus musculus [5],1.28 mg/kg
same,Ki,Cannabinoid receptor 1 [6],204 nM
same,ED50,Mus musculus [7],5.8 mg/kg
same,ED50,Mus musculus [8],38 mg/kg
CCCCC/C=C\C/C=C\C/C=C\C/C=C\CCCNC(=O)NCC,Ki,Cannabinoid receptor 1 [1],156 nM
same,ED50,Mus musculus [4],3.3 mg/kg
same,ED50,Mus musculus [5],16.2 mg/kg
same,ED50,Mus musculus [7],2.8 mg/kg
same,ED50,Mus musculus [8],19.9 mg/kg
CCCCC/C=C\C/C=C\C/C=C\C/C=C\CCCCOCCF,Ki,Cannabinoid receptor 1 [1],885 nM
CCCCC/C=C\C/C=C\C/C=C\C/C=C\CCCNC(=O)OC(C)C,Ki,Cannabinoid receptor 1 [1],1230 nM
same,Activity,Mus musculus [2],3%
same,Activity,Mus musculus [3],35%
CCCCC/C=C\C/C=C\C/C=C\C/C=C\CCCCOCC(C)C,Ki,Cannabinoid receptor 1 [1],2480 nM
CCCCC/C=C\C/C=C\C/C=C\C/C=C\CCCCOC(C)CC (stereo not given),Ki,Cannabinoid receptor 1 [1],1310 nM
CCCCC/C=C\C/C=C\C/C=C\C/C=C\CCCCOC(=O)NCCC,Ki,Cannabinoid receptor 1 [1],471 nM
CCCCC/C=C\C/C=C\C/C=C\C/C=C\CCCCOC(=O)NC(C)C,Ki,Cannabinoid receptor 1 [1],995 nM
C#CCOCCCC/C=C\C/C=C\C/C=C\C/C=C\CCCCC,Ki,Cannabinoid receptor 1 [1],1580 nM
CCCCC/C=C\C/C=C\C/C=C\C/C=C\CCCNC(=O)NCCO,Ki,Cannabinoid receptor 1 [1],347 nM
same,ED50,Mus musculus [4],4 mg/kg
same,ED50,Mus musculus [5],2.6 mg/kg
same,ED50,Mus musculus [7],3.1 mg/kg
same,ED50,Mus musculus [8],3.9 mg/kg
CCCCC/C=C\C/C=C\C/C=C\C/C=C\CCCCOCC,Ki,Cannabinoid receptor 1 [1],2200 nM
CCCCC/C=C\C/C=C\C/C=C\C/C=C\CCCNC(=O)OCCF,Ki,Cannabinoid receptor 1 [1],331 nM
same,Activity,Mus musculus [2],20%
same,Activity,Mus musculus [3],18%
CCCCC/C=C\C/C=C\C/C=C\C/C=C\CCCNC(=O)OCC,Ki,Cannabinoid receptor 1 [1],218 nM
same,Activity,Mus musculus [2],5%
same,Activity,Mus musculus [3],36%
CCCCC/C=C\C/C=C\C/C=C\C/C=C\CCCNC(=O)NCCOC,Ki,Cannabinoid receptor 1 [1],746 nM
same,Activity,Mus musculus [2],32%
same,Activity,Mus musculus [3],69%
same,ED50,Mus musculus [8],3 mg/kg
CCCCC/C=C\C/C=C\C/C=C\C/C=C\CCCNC(=O)NC,Ki,Cannabinoid receptor 1 [1],436 nM
same,ED50,Mus musculus [4],12.3 mg/kg
same,ED50,Mus musculus [5],2.2 mg/kg
same,ED50,Mus musculus [7],9.9 mg/kg
same,ED50,Mus musculus [8],4.51 mg/kg
CCCCC/C=C\C/C=C\C/C=C\C/C=C\CCCCOCCC,Ki,Cannabinoid receptor 1 [1],1080 nM
CCCCC/C=C\C/C=C\C/C=C\C/C=C\CCCCOCC1CC1,Ki,Cannabinoid receptor 1 [1],578 nM
CCCCC/C=C\C/C=C\C/C=C\C/C=C\CCCNC(=O)NCCF,Ki,Cannabinoid receptor 1 [1],55 nM
same,ED50,Mus musculus [4],6.4 mg/kg
same,ED50,Mus musculus [5],0.85 mg/kg
same,Ki,Cannabinoid receptor 1 [6],52 nM
same,ED50,Mus musculus [7],3.5 mg/kg
same,ED50,Mus musculus [9],4.48 mg/kg
CCCCC/C=C\C/C=C\C/C=C\C/C=C\CCCC(=O)NCCO [ANANDAMIDE],ED50,Mus musculus [4],6.2 mg/kg
